Test [1] is filed under the species Bos taurus. Briefly: Inhibition of calf brain tubulin polymerization at 20 uM relative to control. Summed up:
(§1)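 Calf brain microtubule protein was purified by two cycles of temperature-dependent assembly/disassembly. Assay used 1.0 mg/mL MTP in 0.1 M MES, 1 mM EGTA, 1 mM MgCl2, 1 mM β-ME, 1.5 mM GTP, pH 6.7, with 4% DMSO. Ligand was preincubated 30 min at 20 °C, then 10 min on ice, and assembly started by shift from 4 °C to 37 °C. Turbidity was followed against a no-ligand control. Inhibition is percent of control, mean of at least three experiments.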

The next test has as its system HeLa. Description: Cytotoxicity against human HeLa cells after 72 hrs by XTT assay. Format: functional, cell-based. A digest of the protocol: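 HeLa (1.5 × 10³/well), HT-29 (3 × 10³/well) or A-549 (5 × 10³/well) cells seeded in 100 µL and allowed to attach for 24 h at 37 °C, 5% CO₂. Compounds at a range of concentrations for 72 h. Then XTT/PMS reagent added for 4 h, with absorbance read at 490 nm (reference 655 nm). IC50 is the concentration giving 50% inhibition of proliferation, mean of at least six experiments.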
A general note: Formazan colour is commonly taken as a measure of viable cells.

The next test concerns HT-29. Briefly: Cytotoxicity against human HT-29 cells after 72 hrs by XTT assay. Format: functional, cell-based.
The next test deals with A549. Description: Cytotoxicity against human A549 cells after 72 hrs by XTT assay. Format: functional, cell-based.
The nature of test [2]: Inhibition of calf brain tubulin polymerization relative to control. On the set-up: species or system Bos taurus. A digest of the protocol: as §1
The species named for test [3] is Bos taurus. Description: Inhibition of calf brain tubulin polymerization at 30 uM relative to control. Summed up: as §1
The species entered for test [4] is Bos taurus. Briefly: Inhibition of calf brain tubulin polymerization at 40 uM relative to control. A digest of the protocol: as §1

The source of these data is ChEMBL document CHEMBL1141719, “Naphthylphenstatins as tubulin ligands: synthesis and biological evaluation” (Bioorg Med Chem, 2008).

Where “and” joins values, the source holds several entries; their conditions need not be identical. Identical values can stand only once.

For `COc1cc(/C(=N/OC(C)=O)c2ccc3ccccc3c2)cc(OC)c1OC`, the inhibition (commonly the drop in the measured response relative to a control, in per cent) in the test listed under Bos taurus [1] is 38%. In addition, the IC50 – broadly, the concentration that gives 50% inhibition – was 0.001 µM with HeLa (Homo sapiens, HeLa, 72 h) and 1 µM in the test with HT-29 (Homo sapiens, HT-29, 72 h).

Turning to `COc1ccc(/C(=N\OC(C)=O)c2ccc3ccccc3c2)c(OC)c1OC`, the inhibition in the test filed under Bos taurus [1] came out at 0%. The IC50 with HeLa (Homo sapiens, HeLa, 72 h) is 1.2 µM; with A549 (Homo sapiens, A549, 72 h), 10 µM; in the test with A549 (a549), greater than 10 µM; with HT-29 (Homo sapiens, HT-29, 72 h), 10 µM; in the test on HT-29 (ht-29) it was greater than 10 µM.

In the test listed under Bos taurus [1], `CO/N=C(/c1cc(OC)c(OC)c(OC)c1)c1ccc2ccccc2c1` gave an inhibition of 4%. Besides, the IC50 in the test with HT-29 (Homo sapiens, HT-29, 72 h) was found to be 1 µM.

Regarding `COc1cc(C(=O)c2ccc3ccccc3c2)cc(OC)c1OC`, the IC50 in test [2] turned out to be 1.1 µM; with A549 (a549) it was 0.043 µM.

In the test listed under Bos taurus [1], `COc1cc(/C(=N\OC(C)=O)c2ccc3ccccc3c2)cc(OC)c1OC` gave an inhibition of 10%.

Compound `COc1ccc(/C(=N\N)c2ccc3ccccc3c2)c(OC)c1OC` gave an inhibition in the test listed under Bos taurus [1] of 0%.

On to `COc1ccc(/C(=N\OC(=O)OC(C)(C)C)c2ccc3ccccc3c2)c(OC)c1OC`, for which the IC50 in the test with HT-29 (Homo sapiens, HT-29, 72 h) is 10 µM; with HT-29 (ht-29), greater than 10 µM.

In the test listed under Bos taurus [1], `COc1ccc(/C=C\c2cc(OC)c(OC)c(OC)c2)cc1O` [COMBRETASTATIN A4] came in with an inhibition of 100%. In addition, the IC50 in test [2] amounted to 3 µM; in the test with HeLa (Homo sapiens, HeLa, 72 h), 2.7 µM.

In the case of `COc1ccc(C(OC(C)=O)c2ccc3ccccc3c2)c(OC)c1OC` (stereo unspecified), in the test filed under Bos taurus [1], the inhibition came to 26%. Besides, the IC50 was 2.7 µM in the test on HeLa (Homo sapiens, HeLa, 72 h) and 10 µM in the test with A549 (Homo sapiens, A549, 72 h).

As to `COc1cc(/C(=N\NC(C)=O)c2ccc3ccccc3c2)cc(OC)c1OC`, in the test filed under Bos taurus [1], the inhibition is 0%.

Consider `COc1ccc(C(=O)c2ccc3ccccc3c2)c(OC)c1OC`, for which the inhibition in the test filed under Bos taurus [1] was 0.25% and 4%. In addition, the IC50 in the test with HeLa (hela) is 4 µM; in the test on A549 (a549), 1.7 µM and > 10 µM.

In turn, `COc1ccc(C(C)(O)c2ccc3ccccc3c2)c(OC)c1OC` (stereo unspecified) registered an inhibition in the test listed under Bos taurus [1] of 3%. Also, the IC50 in the test on HeLa (Homo sapiens, HeLa, 72 h) was 1 µM; with A549 (Homo sapiens, A549, 72 h), 10 µM.

The compound `COc1ccc(/C(=N/O)c2ccc3ccccc3c2)c(OC)c1OC` showed an inhibition in the test listed under Bos taurus [3] of 0%. Further, the IC50 with HeLa (Homo sapiens, HeLa, 72 h) was 0.4 µM; in the test on A549 (Homo sapiens, A549, 72 h), 10 µM; in the test on A549 (a549), greater than 10 µM; in the test on HT-29 (Homo sapiens, HT-29, 72 h) it was 1 µM.

`COc1cc(/C(=N\OC(=O)OC(C)(C)C)c2ccc3ccccc3c2)cc(OC)c1OC`: in the test filed under Bos taurus [1], the inhibition was 15%. Further, the IC50 in the test with HT-29 (Homo sapiens, HT-29, 72 h) was 10 µM; in the test on HT-29 (ht-29), greater than 10 µM.

For the compound `COc1ccc(C(=O)c2cc(OC)c(OC)c(OC)c2)cc1O` [PHENSTATIN], in test [2], the IC50 turned out to be 2.5 µM.

As for `COc1cc(/C(=N/O)c2ccc3ccccc3c2)cc(OC)c1OC`, the inhibition in the test listed under Bos taurus [3] is 0%. Besides, the IC50 with HeLa (Homo sapiens, HeLa, 72 h) was 1.5 µM; with A549 (Homo sapiens, A549, 72 h), 10 µM; in the test on A549 (a549) it was greater than 10 µM; in the test with HT-29 (Homo sapiens, HT-29, 72 h), 1.8 µM.

In the test filed under Bos taurus [1], `COc1cc(C(c2ccc3ccccc3c2)n2ccnc2)cc(OC)c1OC` (stereo unspecified) had an inhibition of 0%. The IC50 in the test with HT-29 (Homo sapiens, HT-29, 72 h) is 10 µM; with HT-29 (ht-29) it was greater than 10 µM.

Compound `COc1ccc(/C(=N\NC(C)=O)c2ccc3ccccc3c2)c(OC)c1OC` yielded an inhibition in the test listed under Bos taurus [1] of 0%.

Turning to `COc1cc(/C(=N/N)c2ccc3ccccc3c2)cc(OC)c1OC`, in the test filed under Bos taurus [3], the inhibition was found to be 0%. In the test on HT-29 (Homo sapiens, HT-29, 72 h), 10 µM corresponded to half-maximal inhibition (IC50).

On to `CN/N=C(/c1cc(OC)c(OC)c(OC)c1)c1ccc2ccccc2c1`, for which the inhibition in the test filed under Bos taurus [3] is 31%.

For the compound `COc1ccc(C(O)c2ccc3ccccc3c2)c(OC)c1OC` (stereo unspecified), the inhibition in the test filed under Bos taurus [1] came out at 0%. For the same compound, the IC50 with HeLa (Homo sapiens, HeLa, 72 h) was 10 µM; with A549 (Homo sapiens, A549, 72 h), 10 µM; in the test with A549 (a549) it was greater than 10 µM.

Compound `COc1cc(/C(=N/NC(C)=O)c2ccc3ccccc3c2)cc(OC)c1OC` had an inhibition in the test listed under Bos taurus [3] of 35%. Further, the IC50 was 10 µM with HeLa (Homo sapiens, HeLa, 72 h); greater than 10 µM with HeLa (hela); 10 µM with A549 (Homo sapiens, A549, 72 h); greater than 10 µM in the test with A549 (a549); 10 µM in the test with HT-29 (Homo sapiens, HT-29, 72 h); greater than 10 µM with HT-29 (ht-29).

Regarding `COc1cc(C(O)c2ccc3ccccc3c2)cc(OC)c1OC` (stereo unspecified), the inhibition in the test listed under Bos taurus [4] stood at 0%.

Turning to `COc1cc(C(OC(C)=O)c2ccc3ccccc3c2)cc(OC)c1OC` (stereo unspecified), in the test filed under Bos taurus [1], the inhibition was 10% and 5%. In addition, the IC50 was 10 µM and 3.8 µM in the test on HeLa (hela); 1.2 µM and > 10 µM in the test with A549 (a549).
